The source of these data is ChEMBL document CHEMBL3272272, “Photoaffinity labeling of the angiotensin II receptor. 1. Synthesis and biological activities of the labeling peptides” (J Med Chem, 1978).

Non-standard residues stand in square brackets, D forms with d. Residues, ends and D or L forms follow the SMILES beside them. Phe(4-NO2) = N[C@@H](Cc1ccc([N+](=O)[O-])cc1)C(=O)O; Phe(3,5-I2,4-NH2) = Nc1c(I)cc(C[C@H](N)C(=O)O)cc1I; Phe(4-N3) = [N-]=[N+]=Nc1ccc(C[C@H](N)C(=O)O)cc1; Phe(4-N2+) = N#[N+]c1ccc(C[C@H](N)C(=O)O)cc1; Phe(4-NH2) = Nc1ccc(C[C@H](N)C(=O)O)cc1; Sar = CNCC(=O)O

Experiment [1] is filed under the species Oryctolagus cuniculus. Put plainly: Agonist activity at rabbit angiotensin […] receptor in aorta strips assessed as peptide concentration required to produce 50% maximal response under exclusion of long wavelength UV light. The method, boiled down: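 Rabbit aorta contractile bioassay. […]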

The species entered for experiment [2] is Oryctolagus cuniculus. The experiment is described as follows: Relative binding affinity at rabbit angiotensin […] receptor in aorta strips under exclusion of long wavelength UV light relative to control. In kind it is tissue-based.
Experiment [3] is filed under the species Oryctolagus cuniculus. The experiment is described as follows: Intrinsic activity at rabbit angiotensin […] receptor in aorta strips under exclusion of long wavelength UV light. In kind it is tissue-based. The method in brief:
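Intrinsic activity (αE) was determined with the rabbit aorta bioassay.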

The nature of experiment [4]: Antagonist activity at rabbit angiotensin […] receptor in aorta strips under exclusion of long wavelength UV light. In kind it is tissue-based. As to conditions: Oryctolagus cuniculus, read-out: pA2 (converted).

As for `CNCC(=O)N[C@@H](CCCNC(=N)N)C(=O)N[C@H](C(=O)N[C@@H](Cc1ccc([N+]#N)cc1)C(=O)N[C@H](C(=O)N[C@@H](Cc1cnc[nH]1)C(=O)N1CCC[C@H]1C(=O)N[C@@H](Cc1ccccc1)C(=O)O)C(C)C)C(C)C` (H-[Sar]RV[Phe(4-N2+)]VHPF-OH), the pD2 in the experiment filed under Oryctolagus cuniculus [1] amounted to 7.05. Besides, in the experiment listed under Oryctolagus cuniculus [2], the RBA amounted to 0.66%. In the experiment filed under Oryctolagus cuniculus [3], this compound displayed an Intrinsic activity of 1.

On to `CNCC(=O)N[C@@H](CCCNC(=N)N)C(=O)N[C@H](C(=O)N[C@@H](Cc1ccc(N=[N+]=[N-])cc1)C(=O)N[C@H](C(=O)N[C@@H](Cc1cnc[nH]1)C(=O)N1CCC[C@H]1C(=O)N[C@@H](Cc1ccc(N=[N+]=[N-])cc1)C(=O)O)C(C)C)C(C)C` (H-[Sar]RV[Phe(4-N3)]VHP[Phe(4-N3)]-OH), for which, in the experiment listed under Oryctolagus cuniculus [1], the pD2 was found to be 6.12. This compound also returned an RBA in the experiment filed under Oryctolagus cuniculus [2] of 0.07%. The same compound displayed an Intrinsic activity in the experiment filed under Oryctolagus cuniculus [3] of 0.8.

For `CNCC(=O)N[C@@H](CCCNC(=N)N)C(=O)N[C@H](C(=O)N[C@@H](Cc1ccc(O)cc1)C(=O)N[C@H](C(=O)N[C@@H](Cc1cnc[nH]1)C(=O)N1CCC[C@H]1C(=O)N[C@@H](Cc1ccc([N+](=O)[O-])cc1)C(=O)O)C(C)C)C(C)C`, the pD2 in the experiment filed under Oryctolagus cuniculus [1] stood at 9.07. For the same compound, the RBA in the experiment filed under Oryctolagus cuniculus [2] was 69%. The Kb in experiment [4] was 0.372 nM. In the experiment listed under Oryctolagus cuniculus [3], this compound had an Intrinsic activity of 0.46.

For the compound `CNCC(=O)N[C@@H](CCCNC(=N)N)C(=O)N[C@H](C(=O)N[C@@H](Cc1ccc(N=[N+]=[N-])cc1)C(=O)N[C@H](C(=O)N[C@@H](Cc1cnc[nH]1)C(=O)N1CCC[C@H]1C(=O)N[C@@H](Cc1ccccc1)C(=O)O)C(C)C)C(C)C` (H-[Sar]RV[Phe(4-N3)]VHPF-OH), the pD2 in the experiment filed under Oryctolagus cuniculus [1] was determined as 6.65. Also, in the experiment listed under Oryctolagus cuniculus [2], the RBA stood at 0.26%. Further, the Intrinsic activity in the experiment listed under Oryctolagus cuniculus [3] was 0.75.

As for `CNCC(=O)N[C@@H](CCCNC(=N)N)C(=O)N[C@H](C(=O)N[C@@H](Cc1ccc(O)cc1)C(=O)N[C@H](C(=O)N[C@@H](Cc1cnc[nH]1)C(=O)N1CCC[C@H]1C(=O)N[C@@H](Cc1ccc(N)cc1)C(=O)O)C(C)C)C(C)C`, the pD2 in the experiment filed under Oryctolagus cuniculus [1] is 8.8. In the experiment filed under Oryctolagus cuniculus [2], this compound yielded an RBA of 37%. For the same compound, in the experiment filed under Oryctolagus cuniculus [3], the Intrinsic activity worked out at 1.

In turn, `CNCC(=O)N[C@@H](CCCNC(=N)N)C(=O)N[C@H](C(=O)N[C@@H](Cc1ccc(O)cc1)C(=O)N[C@H](C(=O)N[C@@H](Cc1cnc[nH]1)C(=O)N1CCC[C@H]1C(=O)N[C@@H](Cc1cc(I)c(N)c(I)c1)C(=O)O)C(C)C)C(C)C` yielded an RBA in the experiment listed under Oryctolagus cuniculus [2] of 118%. The Kb in experiment [4] was 0.501 nM. For the same compound, the Intrinsic activity in the experiment filed under Oryctolagus cuniculus [3] turned out to be 0.

Regarding `CNCC(=O)N[C@@H](CCCNC(=N)N)C(=O)N[C@H](C(=O)N[C@@H](Cc1cc(I)c(N)c(I)c1)C(=O)N[C@H](C(=O)N[C@@H](Cc1cnc[nH]1)C(=O)N1CCC[C@H]1C(=O)N[C@@H](Cc1ccccc1)C(=O)O)C(C)C)C(C)C` (H-[Sar]RV[Phe(3,5-I2,4-NH2)]VHPF-OH), in the experiment filed under Oryctolagus cuniculus [1], the pD2 was found to be 7.68. For the same compound, the RBA in the experiment filed under Oryctolagus cuniculus [2] was determined as 2.7%. The Intrinsic activity in the experiment filed under Oryctolagus cuniculus [3] turned out to be 1.

With `CNCC(=O)N[C@@H](CCCNC(=N)N)C(=O)N[C@H](C(=O)N[C@@H](Cc1ccc([N+](=O)[O-])cc1)C(=O)N[C@H](C(=O)N[C@@H](Cc1cnc[nH]1)C(=O)N1CCC[C@H]1C(=O)N[C@@H](Cc1ccc([N+](=O)[O-])cc1)C(=O)O)C(C)C)C(C)C` (H-[Sar]RV[Phe(4-NO2)]VHP[Phe(4-NO2)]-OH), the pD2 in the experiment filed under Oryctolagus cuniculus [1] came to 6.02. In the experiment listed under Oryctolagus cuniculus [2], this compound had an RBA of 0.06%. The Kb in experiment [4] was 759 nM. The Intrinsic activity in the experiment filed under Oryctolagus cuniculus [3] was found to be 0.5.

As for `CNCC(=O)N[C@@H](CCCNC(=N)N)C(=O)N[C@H](C(=O)N[C@@H](Cc1ccc([N+](=O)[O-])cc1)C(=O)N[C@H](C(=O)N[C@@H](Cc1cnc[nH]1)C(=O)N1CCC[C@H]1C(=O)N[C@@H](Cc1ccccc1)C(=O)O)C(C)C)C(C)C` (H-[Sar]RV[Phe(4-NO2)]VHPF-OH), the RBA in the experiment listed under Oryctolagus cuniculus [2] was 0%. In addition, the Intrinsic activity in the experiment filed under Oryctolagus cuniculus [3] was 0.

For the compound `CNCC(=O)N[C@@H](CCCNC(=N)N)C(=O)N[C@H](C(=O)N[C@@H](Cc1ccc(O)cc1)C(=O)N[C@H](C(=O)N[C@@H](Cc1cnc[nH]1)C(=O)N1CCC[C@H]1C(=O)N[C@@H](Cc1ccc([N+]#N)cc1)C(=O)O)C(C)C)C(C)C`, in the experiment filed under Oryctolagus cuniculus [1], the pD2 came to 8.33. This compound also registered an RBA in the experiment listed under Oryctolagus cuniculus [2] of 13%. The same compound showed an Intrinsic activity in the experiment listed under Oryctolagus cuniculus [3] of 1.

For `CNCC(=O)N[C@@H](CCCNC(=N)N)C(=O)N[C@H](C(=O)N[C@@H](Cc1ccc(O)cc1)C(=O)N[C@H](C(=O)N[C@@H](Cc1cnc[nH]1)C(=O)N1CCC[C@H]1C(=O)N[C@@H](Cc1ccccc1)C(=O)O)C(C)C)C(C)C` (H-[Sar]RVYVHPF-OH), the pD2 in the experiment listed under Oryctolagus cuniculus [1] was found to be 9.23. Further, the Intrinsic activity in the experiment filed under Oryctolagus cuniculus [3] came out at 1.

For `CNCC(=O)N[C@@H](CCCNC(=N)N)C(=O)N[C@H](C(=O)N[C@@H](Cc1ccc(N)cc1)C(=O)N[C@H](C(=O)N[C@@H](Cc1cnc[nH]1)C(=O)N1CCC[C@H]1C(=O)N[C@@H](Cc1ccc(N)cc1)C(=O)O)C(C)C)C(C)C` (H-[Sar]RV[Phe(4-NH2)]VHP[Phe(4-NH2)]-OH), in the experiment filed under Oryctolagus cuniculus [1], the pD2 amounted to 8.17. This compound registered an RBA in the experiment listed under Oryctolagus cuniculus [2] of 8.7%. Moreover, the Intrinsic activity in the experiment listed under Oryctolagus cuniculus [3] turned out to be 1.

Regarding `CNCC(=O)N[C@@H](CCCNC(=N)N)C(=O)N[C@H](C(=O)N[C@@H](Cc1ccc([N+]#N)cc1)C(=O)N[C@H](C(=O)N[C@@H](Cc1cnc[nH]1)C(=O)N1CCC[C@H]1C(=O)N[C@@H](Cc1ccc([N+]#N)cc1)C(=O)O)C(C)C)C(C)C` (H-[Sar]RV[Phe(4-N2+)]VHP[Phe(4-N2+)]-OH), the pD2 in the experiment filed under Oryctolagus cuniculus [1] was found to be 7.36. In addition, the RBA in the experiment filed under Oryctolagus cuniculus [2] was 1.3%. Also, in the experiment listed under Oryctolagus cuniculus [3], the Intrinsic activity amounted to 1.

As to `CNCC(=O)N[C@@H](CCCNC(=N)N)C(=O)N[C@H](C(=O)N[C@@H](Cc1ccc(O)cc1)C(=O)N[C@H](C(=O)N[C@@H](Cc1cnc[nH]1)C(=O)N1CCC[C@H]1C(=O)N[C@@H](Cc1ccc(N=[N+]=[N-])cc1)C(=O)O)C(C)C)C(C)C`, the pD2 in the experiment listed under Oryctolagus cuniculus [1] was determined as 8.72. In addition, the RBA in the experiment filed under Oryctolagus cuniculus [2] is 31%. Besides, the Intrinsic activity in the experiment filed under Oryctolagus cuniculus [3] stood at 1.

On to `CNCC(=O)N[C@@H](CCCNC(=N)N)C(=O)N[C@H](C(=O)N[C@@H](Cc1ccc(N)cc1)C(=O)N[C@H](C(=O)N[C@@H](Cc1cnc[nH]1)C(=O)N1CCC[C@H]1C(=O)N[C@@H](Cc1ccccc1)C(=O)O)C(C)C)C(C)C` (H-[Sar]RV[Phe(4-NH2)]VHPF-OH), for which the pD2 in the experiment listed under Oryctolagus cuniculus [1] was 8.41. The compound also registered an RBA in the experiment listed under Oryctolagus cuniculus [2] of 15%. In the experiment listed under Oryctolagus cuniculus [3], this compound gave an Intrinsic activity of 1.
